Compound activity deposited in PubChem by The Scripps Research Institute Molecular Screening Center.
GPR7 antag: GPR7 receptor antagonists, primary screen, cell-based, fluorescence, single concentration | GPR7-expressing cells, fluorescence antagonist assay | inhibition, % at 4.4 µM | 1.1% of 290,000 active | AID 1861, 2009; in the data active = inhibition above about 16%, passing the limit was not always enough;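 also: cells stimulated with the agonist NPW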
Target sequence (P48145 whole entry, looked up): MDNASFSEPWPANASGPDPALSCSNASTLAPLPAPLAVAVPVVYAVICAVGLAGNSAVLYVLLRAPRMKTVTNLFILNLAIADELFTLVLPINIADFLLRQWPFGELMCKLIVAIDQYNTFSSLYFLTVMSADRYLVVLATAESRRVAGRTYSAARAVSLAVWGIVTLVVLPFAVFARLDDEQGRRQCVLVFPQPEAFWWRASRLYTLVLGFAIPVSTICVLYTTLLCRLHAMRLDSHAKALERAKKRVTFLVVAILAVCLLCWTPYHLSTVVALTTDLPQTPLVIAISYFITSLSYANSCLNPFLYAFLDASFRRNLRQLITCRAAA
OX1R antag-1: OX1R (HCRTR1) antagonists, primary screen, fluorescence, CHO/OX1R cells, Fluo-8 calcium, orexin A | inhibition, % at 5 µM | Fluo-8 calcium fluorescence | Orexin/Hypocretin receptor type 1 (Homo sapiens), O43613 | 0.43% of 330,000 active;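 active = inhibition above its plate's threshold, mean inhibition of all tested compounds on the plate plus 3 SD, cut at about 37% in these data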
CHO parental Ca: ATP-evoked calcium signal inhibitors, parental CHO, primary screen, counter-screen for OX1R antagonist project, cell-based, fluorescence, Fluo-8 calcium dye; parental CHO-K1, ATP-induced calcium, Fluo-8 fluorescence; inhibition, % at 5.6 µM; 0.63% of 330,000 active; AID 463079, 2010;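 active = inhibition above that plate's mean sample inhibition plus 3 SD, cut at about 26% in these data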
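material = parental CHO cells | also added = ATP as calcium-mobilizing challenge | dosing = single point at 5.6 µM | detection = intracellular calcium via Fluo-8 no-wash fluorescent dye | read-out = % inhibition | benchmarks = low control ATP plus DMSO, high control DMSO only | repeats = one well per compound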
GalR3 antag: GalR3 antagonists in HEK293 cells, primary screen, cell-based, fluorescence readout; inhibition, % at 3 µM; HEK293 GalR3-CNG cAMP membrane potential fluorescence; galR3 body fused to GalR1 C-terminus; Galanin receptor type 3 (Homo sapiens), O60755; AID 651719, 2012; 0.44% of 360,000 active;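 active = inhibition above the screen-wide average plus 3 SD, cut at about 13% in these data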;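 also: forskolin and galanin both at EC90 stimulate the cells; cAMP rise reported by CNG channel membrane potential dye signal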
Target sequence (O60755 1-299 limits assumed): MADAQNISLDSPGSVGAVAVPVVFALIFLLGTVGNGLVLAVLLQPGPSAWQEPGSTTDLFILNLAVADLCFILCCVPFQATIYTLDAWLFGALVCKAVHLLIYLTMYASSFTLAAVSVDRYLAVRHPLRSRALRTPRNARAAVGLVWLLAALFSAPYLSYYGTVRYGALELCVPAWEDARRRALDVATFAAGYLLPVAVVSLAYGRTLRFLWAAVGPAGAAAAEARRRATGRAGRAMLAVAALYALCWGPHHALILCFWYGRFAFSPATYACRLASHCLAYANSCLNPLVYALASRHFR
OX1R antag-2: antagonists of human orexin 1 receptor (OX1R); OX1R-expressing cells, FRET antagonist read-out; inhibition, % at 6.6 µM; 1.8% of 330,000 active; in the data active = inhibition mostly above about 38%, no sharp cut-off; inactive = mostly below about 40%
GPR7 antag conf: GPR7 receptor antagonists, confirmation, cell-based, fluorescence, single concentration | shares compounds with GPR7 antag | GPR7-expressing cells, calcium fluorescence antagonist mode | inhibition, % at 4.4 µM | 52% of 2,400 active | AID 1952, 2009; in the data active = inhibition above about 24%;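 also: stimulated with the GPR7 agonist NPW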
MCHR1 antagonist: MCHR1 antagonists in cells, counter-screen for GPR7 antagonist project, cell-based, fluorescence, human; shares compounds with GPR7 antag; MCHR1-expressing cells, fluorescence antagonist assay; inhibition, % at 4.4 µM; 62% of 2,400 active; AID 2148, 2009; in the data active = inhibition above about 22%
Each line names hits and unclear results; the compound was inactive in the other large screens (follow-up assays come after a bar, where shown); ! = a repeat was not active. The list is not random: actives were taken first. Their share in the collection is about 3.1%.

CN(C(=O)c1ccc(S(=O)(=O)NC2CCCC2)cc1)C1CCCCC1	GPR7 antag 30 | GPR7 antag conf 46 | MCHR1 antagonist 22
O=C(Nc1ncccn1)c1ccc([N+](=O)[O-])cc1Cl	none
CSc1ccccc1C(=O)N(C)C(c1ccccc1)c1ccccc1	GPR7 antag 22 | GPR7 antag conf inactive | MCHR1 antagonist 61
COC(=O)COc1ccc(-c2ccc(F)cc2)cc1C=O	GPR7 antag 33 | GPR7 antag conf 31 | MCHR1 antagonist 35
O=C(Nc1ccccc1)Nc1cccc2ccccc12	GPR7 antag 36.9 | GPR7 antag conf inactive | MCHR1 antagonist 22.0
COC(=O)C(NC(=O)c1ccccc1C)(Nc1ncc(S(=O)(=O)c2ccc([N+](=O)[O-])cc2)s1)C(F)(F)F (centres undefined)	GPR7 antag 35 | GPR7 antag conf 41 | MCHR1 antagonist 37
CN(CC(=O)NCC(=O)Nc1ccc(F)cc1)CC(=O)Nc1ccc(Cl)c(C(F)(F)F)c1	none (no result: GPR7 antag, OX1R antag-1, CHO parental Ca, OX1R antag-2)
COc1cccc(CN(C)C(=O)CSCC(=O)Nc2ccc(C)cc2)c1OC	none (no result: GPR7 antag)
CC(C)Nc1nnc(SCc2cc(=O)n3ccsc3n2)s1	GPR7 antag 25 | GPR7 antag conf inactive | MCHR1 antagonist inactive
O=C(Nc1ccc(-n2nncc2-c2ccco2)cc1)c1cccc(F)c1	GPR7 antag 39.2 | GPR7 antag conf 62.2 | MCHR1 antagonist 48.8
Cc1ccc(NC(=O)C2CCN(S(=O)(=O)c3ccc4c(c3)C(C)(C)C(=O)N4C)CC2)c(C)c1	GPR7 antag 29.8 | GPR7 antag conf inactive | MCHR1 antagonist inactive
CC[C@@H](C(=O)[C@@H](C)[C@@H](O)[C@H](C)CCc1ccc(C)c(O)c1C(=O)O)[C@H]1O[C@](CC)([C@H]2CC[C@](O)(CC)[C@H](C)O2)C[C@@H]1C	GPR7 antag 48, OX1R antag-1 40, CHO parental Ca 39 (no result: GalR3 antag) | GPR7 antag conf 48 | MCHR1 antagonist 38
CN(Cc1ccccc1)C1=CC(=[N+]2CCCCC2)CC(C)(C)C1	GPR7 antag 39.5, GalR3 antag 41.6 | GPR7 antag conf 57.0 | MCHR1 antagonist 48.4
Cc1cccc(CS(=O)(=O)c2ncc(Cl)c(C(=O)Nc3c(C)cccc3C)n2)c1	GPR7 antag 51, OX1R antag-1 77, OX1R antag-2 89 | GPR7 antag conf 58 | MCHR1 antagonist 97
O=C(c1ccc(S(=O)(=O)Nc2ccccc2)cc1)N1CCCC(C(F)(F)F)C1 (centres undefined)	GPR7 antag 48 | GPR7 antag conf 61 | MCHR1 antagonist 36
CCS(=O)(=O)n1nc(-c2ccccc2)nc1SC	none
CCOC(=O)N1CCN(C(=O)c2ccc(CSc3ccc(Cl)cc3)cc2)CC1	GPR7 antag 24.6 (no result: OX1R antag-1, CHO parental Ca, OX1R antag-2) | GPR7 antag conf inactive | MCHR1 antagonist 49.2
COc1ccccc1NC(=O)c1cc2c(CO)cnc(C)c2oc1=Nc1cc(OC)c(OC)c(OC)c1	none
CN=c1scc(-c2ccc([N+](=O)[O-])cc2)n1/N=C/c1ccco1	none
Cc1[nH]n(-c2ccccc2)c(=O)c1/C=N/N1CCOCC1	none
COc1cc(/C=C2\SC(=Nc3ccc(Cl)c(C(=O)O)c3)NC2=O)c(Br)c(Br)c1O	GPR7 antag 40 (no result: OX1R antag-1, CHO parental Ca, OX1R antag-2) | GPR7 antag conf 28 | MCHR1 antagonist 48
Cc1cc(C)cc(N2C(=O)CN(Cc3ccccc3)C2=S)c1	none
CCc1ccc(CSc2nccn2-c2ccccc2)cc1	GPR7 antag 26.9 | GPR7 antag conf inactive | MCHR1 antagonist 40.5
COc1ccc(C(C)(O)c2nc(-c3cccc(F)c3)cs2)cc1 (centres undefined)	none (no result: GPR7 antag, OX1R antag-1, CHO parental Ca, OX1R antag-2)
COc1ccccc1C(=O)Nc1ccc2c(C)cc(=O)oc2c1	GPR7 antag 42 | GPR7 antag conf inactive | MCHR1 antagonist inactive
CNCCCC12CCC(c3ccccc31)c1ccccc12	GPR7 antag 28.4! | GPR7 antag conf 34.4 | MCHR1 antagonist 28.8
O=C(COc1cccc(NC(=O)c2ccccc2)c1)c1ccc(F)cc1	none
COc1ccc(OC)c(CN2C(=O)CN(S(C)(=O)=O)CC2(C)C(=O)NC(C)C)c1 (centres undefined)	none (no result: GPR7 antag, OX1R antag-1, CHO parental Ca, OX1R antag-2)
O=C(NC1CCCC1)c1cc2c(=O)n3ccccc3nc2s1	none (no result: GPR7 antag)
CCOC(=O)Cn1c(=O)oc2cc(S(=O)(=O)Nc3ccc(F)cc3)ccc21	GPR7 antag 25, CHO parental Ca 23 | GPR7 antag conf 42 | MCHR1 antagonist 37
CSc1nc(N)nc(SCC(=O)Nc2ccc(Cl)cc2)c1C#N	none
COc1cccc(/C=N/NC(=O)c2cnccn2)c1	none
CCC(CC)C(=O)N(C)c1c(C)nc2c(OCc3ccc(C#N)cc3)cccn12	none (no result: GPR7 antag, OX1R antag-1, CHO parental Ca, OX1R antag-2)
O=C(CN1CCN(S(=O)(=O)c2ccc(Br)cc2)CC1)Nc1ccc(F)cc1F	none
O=C(CSCc1ccc([N+](=O)[O-])cc1)NC1CCCCCC1	none
O=C(Nc1ccccc1)Nc1cc(Cl)cc(Cl)c1	GPR7 antag 38.1, OX1R antag-1 64.8, CHO parental Ca 53.6, OX1R antag-2 83.6 | GPR7 antag conf 37.8 | MCHR1 antagonist 59.8
CC1CCN(CCCNC(=O)c2ccc(CSCc3cccc(Cl)c3)o2)CC1	GPR7 antag 22 | GPR7 antag conf inactive | MCHR1 antagonist inactive
Cc1cccc(C(c2c(C)nn(-c3ccccc3)c2N)c2c(C)nn(-c3ccccc3)c2N)c1	GPR7 antag 21 | GPR7 antag conf inactive | MCHR1 antagonist inactive
CCC(=O)N1CCN(c2ccc(-n3c(=O)ccc4cnc5ccc(-c6cnc7ccccc7c6)cc5c43)cc2C(F)(F)F)CC1	none (no result: GPR7 antag, OX1R antag-1, CHO parental Ca, OX1R antag-2)
c1ccc(OCc2nnc(-c3ccccc3)o2)cc1	GPR7 antag 22 | GPR7 antag conf inactive | MCHR1 antagonist 25
Cc1ccc(NC(=O)c2ccccc2)cc1	none
O=C(Nc1ccc(CN2CCCCC2)cc1)Nc1ccc(Br)cc1Cl	none
CC1Sc2ccc(S(=O)(=O)N3CCN(c4ccccc4)CC3)cc2NC1=O (centres undefined)	GPR7 antag 39.1 | GPR7 antag conf inactive | MCHR1 antagonist 26.1
CCOc1ccc(-c2nnc(SCC(=O)O)n2Cc2ccccc2)cc1	none
O=C(CN(C(=O)c1csnn1)c1cccc(F)c1)NC1CCCC1	GPR7 antag 28 | GPR7 antag conf inactive | MCHR1 antagonist inactive
COC(=O)c1cc(NC(=O)Nc2cccc(Cl)c2)ccc1Cl	GPR7 antag 32.8, OX1R antag-1 46.5, OX1R antag-2 50.4 | GPR7 antag conf 51.6 | MCHR1 antagonist 77.3
COC(=O)C1=C(N)Oc2cc(C)n(CC3CCCO3)c(=O)c2C1c1ccccc1OC (centres undefined)	none
O=C(NC1CCCCC1)C(c1ccncc1)N(Cc1ccc2c(c1)OCO2)C(=O)c1cnsn1 (centres undefined)	GPR7 antag 26 | GPR7 antag conf 30 | MCHR1 antagonist inactive
